{"source": "ChEMBL document CHEMBL3526151", "about": "“Reversible disulfide formation of the glutamate carboxypeptidase II inhibitor E2072 results in prolonged systemic exposures in vivo” (Drug Metab Dispos, 2012)", "key": {"Rattus norvegicus [1]": {"test_system": "Rattus norvegicus", "experiment": "Analgesic activity in Sprague-Dawley rat chronic constriction injury model assessed as change in paw withdrawal latency at 10 mg/kg/day, po measured 4 days after drug treatment cessation (reference value: -2.85 +/-0.32 s)", "type": "functional"}, "[2]": {"experiment": "Cmax in Sprague-Dawley rat at 1 mg/kg, po administered via gavage measured under fasted conditions by LC-MS/MS analysis", "type": "ADME, organism-based", "set-up": "dose 1 mg/kg, route oral", "settings": "in vivo", "summary_of_the_method": "(§1)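 Fasted male Sprague-Dawley rats (280–330 g) received 0.1, 1, 10 or 30 mg/kg by oral gavage in 50 mM HEPES buffered saline, pH 7.4. Blood drawn at 0.25–24 h into heparin/NEM tubes; plasma analyzed by LC-MS/MS. Cmax taken as observed. AUC by linear trapezoidal rule with extrapolation by λz. Cl/F and Vd/F reported. Mean ± S.D., n = 4–9.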"}, "[3]": {"experiment": "Tmax in Sprague-Dawley rat at 10 mg/kg, po administered via gavage measured under fed conditions by LC-MS/MS analysis", "type": "ADME, organism-based", "set-up": "dose 10 mg/kg, route oral", "settings": "in vivo", "summary_of_the_method": "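Nonfasted male Sprague-Dawley rats gavaged once at 10 mg/kg in 50 mM HEPES-buffered saline pH 7.4. Blood into heparin/NEM tubes at 0, 0.25, 0.5, 1, 2, 4, 6, 8 and 24 h. Plasma analysed by LC-MS/MS; Tmax taken as the observed value.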"}, "[4]": {"experiment": "Clearance in Sprague-Dawley rat at 0.1 mg/kg, iv administered as bolus injection measured under fasted conditions by LC-MS/MS analysis", "type": "ADME, organism-based", "set-up": "dose 0.1 mg/kg, route intravenous", "settings": "in vivo", "summary_of_the_method": "(§2)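 Male Sprague-Dawley rats (280–330 g), jugular vein cannulated, fasted overnight until 4 h post-dose. Single tail-vein bolus of 0.1, 1, 10 or 30 mg/kg in 50 mM HEPES buffered saline, pH 7.4. Blood drawn 0–24 h into heparin tubes containing NEM. Plasma quantified by LC-MS/MS after NEM derivatization. Noncompartmental analysis: AUClast by linear trapezoidal rule, Cl = dose/AUC0-∞. Mean ± S.D., n = 4–9.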"}, "[5]": {"experiment": "Cmax in Sprague-Dawley rat brain at 10 mg/kg/day, po administered for 5 days measured per gm of tissue by LC-MS/MS analysis", "type": "ADME, organism-based", "set-up": "dose 10 mg/kg/day, route oral", "summary_of_the_method": "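Male Sprague-Dawley rats were dosed orally with 10 mg/kg/day, either once or daily for 5 days; n = 4 per group. Blood was taken by cardiac puncture and liver, kidney, brain and sciatic nerve were collected at 0–8 h post-dose. Tissues were homogenized in PBS containing NEM at equal volume per gram. NEM-derivatized analyte was extracted with methanol and quantified by LC-MS/MS (1–5000 ng/ml). Cmax is the observed value.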"}, "[6]": {"experiment": "Clearance in Sprague-Dawley rat at 10 mg/kg, iv by LC-MS/MS analysis", "type": "ADME, organism-based", "set-up": "dose 10 mg/kg, route intravenous", "settings": "in vivo", "summary_of_the_method": "(§3)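 Male Sprague-Dawley rats dosed intravenously at 10 mg/kg (n = 6). Blood sampling extended to 7 days into heparin tubes containing NEM. Plasma assayed for parent and homodisulfide by LC-MS/MS, calibration range 1–5000 ng/ml. Noncompartmental analysis, t1/2 = 0.693/λz. Mean ± S.D.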"}, "[7]": {"experiment": "Apparent volume of distribution in cynomolgus monkey at 5 mg/kg, po by LC-MS/MS analysis", "type": "ADME, organism-based, Macaca fascicularis", "set-up": "dose 5 mg/kg, route oral", "settings": "in vivo", "summary_of_the_method": "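Cynomolgus monkeys (n = 3) dosed orally at a nominal 5 mg/kg in TCEP-treated 50 mM HEPES solution. Blood taken via iliac or femoral arterial cannula up to 9 days into heparin/NEM tubes. Plasma analyzed by LC-MS/MS. Cl/F and Vd/F derived noncompartmentally.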"}, "[8]": {"experiment": "AUC(0 to last) in Sprague-Dawley rat at 0.1 mg/kg, iv administered as bolus injection measured under fasted conditions by LC-MS/MS analysis", "type": "ADME, organism-based", "set-up": "time 0 - last, dose 0.1 mg/kg, route intravenous", "settings": "plasma", "summary_of_the_method": "as §2"}, "[9]": {"experiment": "Volume of distribution in Sprague-Dawley rat at 1 mg/kg, iv administered as bolus injection measured under fasted conditions by LC-MS/MS analysis", "type": "ADME, organism-based", "set-up": "dose 1 mg/kg, route intravenous", "settings": "in vivo", "summary_of_the_method": "(§4)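 Jugular-cannulated male Sprague-Dawley rats, 280–330 g, fasted overnight to 4 h post-dose. Single dose in 50 mM HEPES-buffered saline pH 7.4, by oral gavage or as tail-vein i.v. bolus. Blood into heparin/NEM tubes at 0–24 h. Plasma measured by LC-MS/MS; noncompartmental analysis; Tmax observed; Vd = dose/(AUCinf·λz).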"}, "[10]": {"experiment": "Cmax in Sprague-Dawley rat at 0.1 mg/kg, po administered via gavage measured under fasted conditions by LC-MS/MS analysis", "type": "ADME, organism-based", "set-up": "dose 0.1 mg/kg, route oral", "settings": "in vivo", "summary_of_the_method": "as §1"}, "[11]": {"experiment": "Volume of distribution in Sprague-Dawley rat at 10 mg/kg, iv administered as bolus injection measured under fasted conditions by LC-MS/MS analysis", "type": "ADME, organism-based", "set-up": "dose 10 mg/kg, route intravenous", "settings": "in vivo", "summary_of_the_method": "as §4"}, "[12]": {"experiment": "Elimination half life in cynomolgus monkey at 5 mg/kg, iv administered as bolus injection by LC-MS/MS analysis", "type": "ADME, organism-based, Macaca fascicularis", "set-up": "dose 5 mg/kg, route intravenous", "settings": "in vivo, read-out: beta t1/2 (converted)", "summary_of_the_method": "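Cynomolgus monkeys (n = 3) received a nominal 5 mg/kg dose in 50 mM HEPES, TCEP-treated to prevent disulfide formation. Dosing was either an IV bolus via cephalic or saphenous vein or oral. Arterial cannula blood was collected into NEM-containing heparinized tubes for up to 9 days and analyzed by LC-MS/MS. Noncompartmental analysis gave t1/2 = 0.693/λz and F% = dose-normalized mean AUCinf p.o./i.v. ×100.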"}, "[13]": {"experiment": "Half life in Sprague-Dawley rat at 1 mg/kg, po administered via gavage measured under fasted conditions by LC-MS/MS analysis", "type": "ADME, organism-based", "set-up": "dose 1 mg/kg, route oral", "settings": "in vivo"}, "[14]": {"experiment": "Phase 2 metabolic stability in rat liver microsomes assessed as compound remaining at 10 uM measured for 1 hr by LC-MS/MS analysis in absence of cofactors", "type": "ADME", "settings": "read-out: Stability", "summary_of_the_method": "(§5)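 Glucuronidation in liver microsomes of the named species, 0.5 mg/ml protein, compound at 10 μM final, in 50 mM Tris-HCl pH 7.5 with 8 mM MgCl2 and 25 μg/ml alamethicin. Preincubated at 37°C, then started with 2 mM UDPGA (final); cofactor-free controls run alongside. Duplicate reactions, sampled up to 1 h, quenched with cold acetonitrile plus internal standard; disappearance followed by LC-MS/MS.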"}, "Rattus norvegicus [15]": {"test_system": "Rattus norvegicus", "experiment": "AUC(0 to infinity) in Sprague-Dawley rat at 0.1 mg/kg, po administered via gavage measured under fasted conditions by LC-MS/MS analysis", "type": "ADME, organism-based, Plasma", "set-up": "time infinity, dose 0.1 mg/kg, route oral", "settings": "in vivo", "summary_of_the_method": "as §1"}, "[16]": {"experiment": "Oral bioavailability in Sprague-Dawley rat at 30 mg/kg administered via gavage measured under fasted conditions by LC-MS/MS analysis", "type": "ADME, organism-based", "settings": "in vivo"}, "[17]": {"experiment": "AUC(0 to infinity) in Sprague-Dawley rat at 1 mg/kg, po administered via gavage measured under fasted conditions by LC-MS/MS analysis", "type": "ADME, organism-based", "set-up": "time infinity, dose 1 mg/kg, route oral", "settings": "plasma", "summary_of_the_method": "as §1"}, "[18]": {"experiment": "Phase 2 metabolic stability in mouse liver microsomes assessed as compound remaining at 10 uM measured for 1 hr by LC-MS/MS analysis", "type": "ADME", "settings": "read-out: Stability", "summary_of_the_method": "as §5"}, "Rattus norvegicus [19]": {"test_system": "Rattus norvegicus", "experiment": "Analgesic activity in Sprague-Dawley rat chronic constriction injury model assessed as change in paw withdrawal latency at 10 mg/kg/day, po measured 7 days after drug treatment cessation (reference value: -2.68 +/-0.43 s)", "type": "functional"}, "[20]": {"experiment": "AUC(0 to last) in Sprague-Dawley rat at 0.1 mg/kg, po administered via gavage measured under fasted conditions by LC-MS/MS analysis", "type": "ADME, organism-based", "set-up": "time 0 - last, dose 0.1 mg/kg, route oral", "settings": "plasma", "summary_of_the_method": "as §1"}, "[21]": {"experiment": "AUC(0 to infinity) in Sprague-Dawley rat at 10 mg/kg, iv by LC-MS/MS analysis", "type": "ADME, organism-based", "set-up": "time infinity, dose 10 mg/kg, route intravenous", "settings": "plasma", "summary_of_the_method": "as §3"}, "[22]": {"experiment": "Volume of distribution in Sprague-Dawley rat at 30 mg/kg, iv administered as bolus injection measured under fasted conditions by LC-MS/MS analysis", "type": "ADME, organism-based", "set-up": "dose 30 mg/kg, route intravenous", "settings": "in vivo", "summary_of_the_method": "as §4"}}}
{"smiles": "O=C(O)c1cccc(-c2cccc(CCS)c2C(=O)O)c1", "values": [{"measurement": "Time", "setting": "Rattus norvegicus [1]", "value": -1.36, "unit": "s"}, {"measurement": "Cmax", "setting": "[2]", "value": 1100, "unit": "ng/mL"}, {"measurement": "Tmax", "setting": "[3]", "value": 0.29, "unit": "h"}, {"measurement": "clearance", "setting": "[4]", "value": 1, "unit": "mL/min/kg"}, {"measurement": "Cmax", "setting": "[5]", "value": 32.4, "unit": "ng/g"}, {"measurement": "clearance", "setting": "[6]", "value": 2, "unit": "mL/min/kg"}, {"measurement": "Vd/F", "setting": "[7]", "value": 0.79, "unit": "L/kg"}, {"measurement": "AUC(0-t)", "setting": "[8]", "value": 1800, "unit": "ng·h/mL"}, {"measurement": "Vd", "setting": "[9]", "value": 0.21, "unit": "L/kg"}, {"measurement": "Cmax", "setting": "[10]", "value": 62.6, "unit": "ng/mL"}, {"measurement": "Vd", "setting": "[11]", "value": 1.43, "unit": "L/kg"}, {"measurement": "half-life", "setting": "[12]", "value": 23, "unit": "h"}, {"measurement": "half-life", "setting": "[13]", "value": 3.72, "unit": "h"}, {"measurement": "remaining at 1 h, 10 µM", "setting": "[14]", "value": "> 90", "unit": "%"}, {"measurement": "AUC", "setting": "Rattus norvegicus [15]", "value": 605, "unit": "ng·h/mL"}, {"measurement": "bioavailability", "setting": "[16]", "value": 37.5, "unit": "%"}, {"measurement": "AUC(0-inf)", "setting": "[17]", "value": 3210, "unit": "ng·h/mL"}, {"measurement": "remaining at 1 h, 10 µM", "setting": "[18]", "value": "> 90", "unit": "%"}, {"measurement": "Time", "setting": "Rattus norvegicus [19]", "value": -1.53, "unit": "s"}, {"measurement": "AUC(0-t)", "setting": "[20]", "value": 268, "unit": "ng·h/mL"}, {"measurement": "AUC(0-inf)", "setting": "[21]", "value": 87000, "unit": "ng·h/mL"}, {"measurement": "Vd", "setting": "[22]", "value": 1.08, "unit": "L/kg"}]}
